According to ChEMBL document CHEMBL1123481, “Structure-activity relationships of (arylalkyl)imidazole anticonvulsants: comparison of the (fluorenylalkyl)imidazoles with nafimidone and denzimol” (J Med Chem, 1986):

Experiments:
[1] = Compound was tested for its toxicity in rat; Ca 4550; assay type: organism-based; conditions: in vivo
[2] = Compound was tested for its toxicity in rat; assay type: organism-based; conditions: in vivo
How it was run: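 Female Fischer 344 rats were fasted and given a single oral gavage dose, four dose levels per compound, as a suspension in 10% aqueous acacia. Mortality was scored and the median lethal dose (LD50) was derived.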

[3] = species on record: Mus musculus; test: Compound was tested for time to peak anticonvulsant effect (TPE); assay type: functional
How it was run: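 Time to peak effect after oral dosing in 5% acacia/water was estimated by testing mice at 0.5, 1, 2, 3 and 4 h posttreatment in the MES and horizontal screen tests.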

[4] = tested on: Mus musculus; test: Effective dose in mice by horizontal screen assay (administered orally); assay type: functional; conditions: po
How it was run: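 Fasted, pre-trained male CF1 mice (20–25 g) were dosed orally across a range of doses, given as a suspension in 5% acacia/water. Each mouse was placed on a 13 cm square wire screen, and the screen was rotated 180°. The score was return to the top within 1 min. Time of peak effect was scanned at 0.5–4 h. Each compound was then retested at that time with at least 4 doses and 12 mice per dose.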

[5] = species on record: Mus musculus; test: Potentiation of hexobarbital-induced sleeping time in mice; assay type: functional
How it was run: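 Groups of 10 fasted mice received compound orally at 10 mg/kg in 5% acacia/water (10 mL/kg). At the compound's time of peak effect they were given hexobarbital 100 mg/kg ip, solubilized with stoichiometric NaOH. Sleeping time, measured as loss of righting reflex, was recorded to the nearest minute. Values are mean ± SEM.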

[6] = tested on: Mus musculus; test: Effective dose in mice by pentylenetetrazole assay (administered subcutaneously); assay type: functional; conditions: sc
How it was run: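 Test compound was given orally to mice. At its previously determined time of peak effect, pentylenetetrazole (110 mg/kg in water, 10 mL/kg) was injected sc into the neck skin fold. Mice were watched for 15 min for presence or absence of a clonic seizure. Where protection was bell-shaped, the value is the dose giving maximum protection.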

Q: For `O=C(Cn1ccnc1)c1ccc2c(c1)Cc1ccccc1-2`, which LD50 [1] is on record?
A: Its LD50 is 4550 mg/kg.

Q: And the LD50 [2]?
A: Its LD50 is 504 mg/kg.

Q: What about the TPE [3] of the same molecule?
A: The TPE was 3 h.

Q: And the ED50 [4]?
A: Its ED50 is over 1000 mg/kg.

Q: And the ST [5]?
A: The ST was 73.7 min.

Q: And the ED50 [6]?
A: Its ED50 is over 200 mg/kg.
